Assay results: ChEMBL document CHEMBL1123586, “3-[(2-ethoxyphenoxy)methyl]piperidine derivatives. Synthesis and antidepressant activity” (J Med Chem, 1987)

Tests used:
Mus musculus [1] = experiment: Pentylenetetrazole antagonistic activity on peroral administration in mice; inactive at this dose.; format: functional
Sus scrofa [2] = species on record: Sus scrofa; experiment: Tested for in vitro reuptake inhibition of [3H]dopamine in pig striatal synaptosomes.; format: functional; details: Brain
In short: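 Pig corpus striatum synaptosomes (slaughterhouse brains) take up [3H]DA (2 nM) with the compound present. Nonspecific transport is defined with benztropine and also by incubation at 0–4 °C without drug. IC50 for specific uptake by log-probit analysis over four concentrations, each in triplicate.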

Mus musculus [3] = experiment: Antidepressant activity was assessed from the ability to antagonize reserpine-induced hypothermia on peroral administration in mice;value ranges from (11.1-31.); format: functional
Sus scrofa [4] = species on record: Sus scrofa; experiment: Tested for in vitro reuptake inhibition of [3H]-5-hydroxy tryptamine in pig frontal synaptosomes.; format: functional; details: Brain
In short: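 Synaptosomes from frontal cortex of slaughterhouse pig brain take up [3H]-5-HT (4 nM) with the compound present. Nonspecific uptake is defined with chlorimipramine and also by incubating at 0–4 °C without drug. IC50 for specific uptake by log-probit analysis, four concentrations, each in triplicate.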

Mus musculus [5] = experiment: Antidepressant activity was assessed from the ability to antagonize reserpine-induced palpebral ptosis on peroral administration in mice;value ranges from (2.7-5.4.); format: functional
Mus musculus [6] = experiment: Amphetamine antagonistic activity on peroral administration in mice; value ranges from (7.4-19.7.); format: functional
Mus musculus [7] = experiment: Compound dose that causes lethality (acute toxicity) was determined by administering perorally in mice.; format: organism-based; details: in vivo, po
Sus scrofa [8] = species on record: Sus scrofa; experiment: Tested for in vitro reuptake inhibition of [3H]norepinephrine in pig occipital synaptosomes.; format: functional; details: Brain
In short: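 [3H]NE (15 nM) uptake into occipital cortex synaptosomes from slaughterhouse pig brain, measured with the compound present. Nonspecific transport is defined with desipramine and also by incubation at 0–4 °C without drug. IC50 for specific uptake from log-probit analysis, four concentrations, each in triplicate.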

Mus musculus [9] = experiment: Amphetamine antagonistic activity on peroral administration in mice.;value ranges from (5.1-5.9); format: functional
Mus musculus [10] = experiment: Antidepressant activity was assessed from the ability to antagonize reserpine-induced palpebral ptosis on peroral administration in mice.;Value ranges from (0.9-3.1).; format: functional
Mus musculus [11] = experiment: Antidepressant activity was assessed from the ability to antagonize reserpine-induced hypothermia on peroral administration in mice;value ranges from (13.5-19.1); format: functional
Mus musculus [12] = experiment: Pentylenetetrazole antagonistic activity on peroral administration in mice; Value ranges from (24.5-41.4); format: functional
Mus musculus [13] = experiment: Amphetamine antagonistic activity on peroral administration in mice; Value ranges from (29.4-65.9); format: functional
Mus musculus [14] = experiment: Antidepressant activity was assessed from the ability to antagonize reserpine-induced palpebral ptosis on peroral administration in mice; Value ranges from (1.3-3.4).; format: functional
Mus musculus [15] = experiment: Amphetamine antagonistic activity on peroral administration in mice; inactive at this dose.; format: functional
Mus musculus [16] = experiment: Pentylenetetrazole antagonistic activity on peroral administration in mice; inactive at this dose..; format: functional
Mus musculus [17] = experiment: Antidepressant activity was assessed from the ability to antagonize reserpine-induced hypothermia on peroral administration in mice;inactive at this dose..; format: functional
Mus musculus [18] = experiment: Antidepressant activity was assessed from the ability to antagonize reserpine-induced palpebral ptosis on peroral administration in; inactive at this dose.; format: functional

| SMILES | ED (Mus musculus [1]) [mg/kg] | IC50 (Sus scrofa [2]) [µM] | ED (Mus musculus [3]) [mg/kg] | IC50 (Sus scrofa [4]) [µM] | ED (Mus musculus [5]) [mg/kg] | ED (Mus musculus [6]) [mg/kg] | LD (Mus musculus [7]) [mg/kg] | IC50 (Sus scrofa [8]) [µM] | ED (Mus musculus [9]) [mg/kg] | ED (Mus musculus [10]) [mg/kg] | ED (Mus musculus [11]) [mg/kg] | ED (Mus musculus [12]) [mg/kg] | ED (Mus musculus [13]) [mg/kg] | ED (Mus musculus [14]) [mg/kg] | ED (Mus musculus [15]) [mg/kg] | ED (Mus musculus [16]) [mg/kg] | ED (Mus musculus [17]) [mg/kg] | ED (Mus musculus [18]) [mg/kg] |
| --- | --- | --- | --- | --- | --- | --- | --- | --- | --- | --- | --- | --- | --- | --- | --- | --- | --- | --- |
| CCOc1ccccc1OCC1CCCNC1 (stereo not given) | > 50 | 62 | 17 | 95 | 3.7 | 9.4 | 300 | 0.97 | – | – | – | – | – | – | – | – | – | – |
| CCOc1ccccc1OCC1(O)CCCNC1 (stereo not given) | > 50 | 20 | – | 65 | – | – | 150 | 0.66 | 5.5 | 1.5 | 15.2 | – | – | – | – | – | – | – |
| CCOc1ccccc1OCC1CNCCO1 (stereo not given) [VILOXAZINE] | – | 38 | – | 20 | – | – | 600 | 0.22 | – | – | – | – | – | – | – | – | – | – |
| CNCCCN1c2ccccc2CCc2ccccc21 [DESIPRAMINE] | – | 6.1 | – | 0.42 | – | – | 300 | 0.0032 | – | – | – | 33.1 | 40.3 | 1.8 | – | – | – | – |
| CCOc1ccccc1OCC1(OC)CCCNC1 (stereo not given) | – | 68 | – | 110 | – | – | 200 | 1.3 | – | – | – | – | – | – | > 50 | > 50 | > 25 | > 25 |
